# Assay results taken from ChEMBL document CHEMBL1156006, “Potent and cellularly active 4-aminoimidazole inhibitors of cyclin-dependent kinase 5/p25 for the treatment of Alzheimer's disease” (Bioorg Med Chem Lett, 2009).
# Experiments:
# [1] = target: T1, Cyclin-dependent kinase 5/CDK5 activator 1 (Homo sapiens, UniProt Q00535); assay: Inhibition of CDK5/p25 by scintillation proximity assay; type: protein-complex assay
# [2] = Selectivity ratio, IC50 for CDK2/cyclin E over IC50 for CDK5/p25
# [3] = target: T1, Cyclin-dependent kinase 5/CDK5 activator 1; assay: Inhibition of human CDK5/p25 expressed in CHO cells after 2 hrs by whole cell assay; type: cell-based
# Method in brief: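 The cell line carries doxycycline-regulated CDK5, p25 and tau transgenes and was kept uninduced in doxycycline medium. Expression was induced by removing doxycycline for 24 h. Cells were then treated with compound for 2 h and lysed. Phosphorylated tau was measured in detergent-soluble extracts by AlphaLISA.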
# [4] = Apparent permeability from basolateral to apical side in human Caco-2 cells
# [5] = Apparent permeability from apical to basolateral side in human Caco-2 cells
# [6] = Plasma concentration in FV/B mouse at 2 mg/kg, sc after 1 hr; type: ADME, organism-based; set-up: dose 2 mg/kg, route subcutaneous
# [7] = Plasma concentration in MDR1A/1B knockout mouse at 2 mg/kg, sc after 1 hr; type: ADME, organism-based; set-up: dose 2 mg/kg, route subcutaneous
# [8] = Drug level in FV/B mouse brain at 2 mg/kg, sc after 1 hr; type: ADME, organism-based; set-up: dose 2 mg/kg, route subcutaneous; settings: read-out: Drug uptake
# [9] = Drug level in MDR1A/1B knockout mouse brain at 2 mg/kg, sc after 1 hr; type: ADME, organism-based; set-up: dose 2 mg/kg, route subcutaneous; settings: read-out: Drug uptake
# [10] = Ratio of drug level from brain to plasma in FV/B mouse at 2 mg/kg, sc after 1 hr
# [11] = Ratio of drug level from brain to plasma in MDR1A/1B knockout mouse at 2 mg/kg, sc after 1 hr
# [12] = target: Glycogen synthase kinase-3 beta (Homo sapiens) (UniProt P49841); assay: Inhibition of GSK3-beta at 10 uM by scintillation proximity assay
# Sequence of Glycogen synthase kinase-3 beta (Homo sapiens) (P49841 whole entry, looked up): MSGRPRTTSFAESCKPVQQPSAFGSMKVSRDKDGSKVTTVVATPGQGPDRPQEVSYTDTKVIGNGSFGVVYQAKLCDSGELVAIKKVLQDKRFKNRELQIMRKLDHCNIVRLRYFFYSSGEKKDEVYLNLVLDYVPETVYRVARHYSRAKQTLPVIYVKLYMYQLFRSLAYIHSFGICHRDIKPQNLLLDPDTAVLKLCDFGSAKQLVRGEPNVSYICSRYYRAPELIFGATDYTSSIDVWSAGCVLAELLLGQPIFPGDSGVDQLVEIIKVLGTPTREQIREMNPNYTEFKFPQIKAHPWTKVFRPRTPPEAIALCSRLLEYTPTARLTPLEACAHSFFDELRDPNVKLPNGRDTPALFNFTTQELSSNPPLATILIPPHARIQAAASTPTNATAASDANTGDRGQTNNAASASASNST
# Method in brief: (§1)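 Single-concentration profiling by scintillation proximity assay across a 20-kinase panel, including AMPK, GSK3b, MAPK1 and PHK. Compound was tested at 10, with ATP at the Km of each kinase.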
# [13] = Inhibition of AMPK at 10 uM by scintillation proximity assay; method in brief: as §1
# [14] = Inhibition of PHK at 10 uM by scintillation proximity assay; method in brief: as §1
# [15] = Selectivity ratio, IC50 for human CDK5/p25 by whole cell assay over IC50 for CDK5/p25
# [16] = target: Dual specificity protein kinase CLK1 (Homo sapiens) (UniProt P49759); assay: Inhibition of CLK1 at 10 uM by scintillation proximity assay
# Sequence of Dual specificity protein kinase CLK1 (Homo sapiens) (P49759 whole entry, looked up): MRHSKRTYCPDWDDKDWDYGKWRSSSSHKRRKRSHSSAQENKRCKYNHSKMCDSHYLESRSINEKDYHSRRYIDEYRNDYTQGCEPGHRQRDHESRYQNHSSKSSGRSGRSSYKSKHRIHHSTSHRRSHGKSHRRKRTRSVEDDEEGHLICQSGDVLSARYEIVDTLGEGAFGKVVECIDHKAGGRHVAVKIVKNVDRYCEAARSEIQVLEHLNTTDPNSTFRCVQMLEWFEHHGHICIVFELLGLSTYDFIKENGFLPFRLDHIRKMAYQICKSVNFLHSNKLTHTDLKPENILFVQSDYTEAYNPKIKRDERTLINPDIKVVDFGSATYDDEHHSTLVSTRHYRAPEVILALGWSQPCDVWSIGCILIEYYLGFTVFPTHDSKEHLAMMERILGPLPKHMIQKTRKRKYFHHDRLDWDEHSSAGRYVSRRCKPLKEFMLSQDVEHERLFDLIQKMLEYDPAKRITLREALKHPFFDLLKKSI
# [17] = target: Dual specificity protein kinase CLK1 (Homo sapiens) (UniProt P49759); assay: Inhibition of CLK1 at 1 uM by scintillation proximity assay
# [18] = target: Glycogen synthase kinase-3 beta (Homo sapiens) (UniProt P49841); assay: Inhibition of GSK3-beta at 1 uM by scintillation proximity assay
# [19] = target: Mitogen-activated protein kinase 1 (Homo sapiens) (UniProt P28482); assay: Inhibition of MAPK1/ERK2 at 10 uM by scintillation proximity assay; method in brief: as §1
# Sequence of Mitogen-activated protein kinase 1 (Homo sapiens) (P28482 whole entry, canonical isoform): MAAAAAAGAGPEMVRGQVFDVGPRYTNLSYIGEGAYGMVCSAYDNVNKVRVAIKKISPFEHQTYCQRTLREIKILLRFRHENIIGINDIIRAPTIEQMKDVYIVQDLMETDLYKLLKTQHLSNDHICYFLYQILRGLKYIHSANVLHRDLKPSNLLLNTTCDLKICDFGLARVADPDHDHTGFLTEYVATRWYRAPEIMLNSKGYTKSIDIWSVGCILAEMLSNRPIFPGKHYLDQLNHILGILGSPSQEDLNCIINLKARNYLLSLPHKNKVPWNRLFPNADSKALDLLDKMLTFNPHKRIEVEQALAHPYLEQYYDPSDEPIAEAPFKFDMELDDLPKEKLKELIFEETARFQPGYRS
# [20] = target: Mitogen-activated protein kinase 1 (Homo sapiens) (UniProt P28482); assay: Inhibition of MAPK1/ERK2 at 1 uM by scintillation proximity assay
# [21] = target: Casein kinase I isoform delta (Homo sapiens) (UniProt P48730); assay: Inhibition of CK1delta at 10 uM by scintillation proximity assay
# Sequence of Casein kinase I isoform delta (Homo sapiens) (P48730 whole entry, looked up, canonical isoform): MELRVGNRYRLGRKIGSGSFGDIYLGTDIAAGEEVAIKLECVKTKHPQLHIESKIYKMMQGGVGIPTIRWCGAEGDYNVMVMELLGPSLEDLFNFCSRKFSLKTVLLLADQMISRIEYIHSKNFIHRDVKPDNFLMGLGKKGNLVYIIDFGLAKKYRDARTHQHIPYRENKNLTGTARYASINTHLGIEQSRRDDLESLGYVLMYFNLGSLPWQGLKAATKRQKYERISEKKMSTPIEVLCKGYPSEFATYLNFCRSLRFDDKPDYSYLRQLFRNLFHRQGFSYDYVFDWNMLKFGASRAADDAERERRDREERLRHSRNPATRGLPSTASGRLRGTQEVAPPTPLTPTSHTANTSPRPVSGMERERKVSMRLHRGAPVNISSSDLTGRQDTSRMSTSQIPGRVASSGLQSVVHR
# [22] = target: Casein kinase I isoform delta (Homo sapiens) (UniProt P48730); assay: Inhibition of CK1delta at 1 uM by scintillation proximity assay
# [23] = target: T2, Cyclin-dependent kinase 2/cyclin A (Homo sapiens) (UniProt P24941+P20248+P78396); assay: Inhibition of CDK2/cyclin A at 10 uM by scintillation proximity assay; type: protein-complex assay
# [24] = target: T2, Cyclin-dependent kinase 2/cyclin A (Homo sapiens); assay: Inhibition of CDK2/cyclin A at 1 uM by scintillation proximity assay; type: protein-complex assay
# T1 sequence (Q00535 whole entry): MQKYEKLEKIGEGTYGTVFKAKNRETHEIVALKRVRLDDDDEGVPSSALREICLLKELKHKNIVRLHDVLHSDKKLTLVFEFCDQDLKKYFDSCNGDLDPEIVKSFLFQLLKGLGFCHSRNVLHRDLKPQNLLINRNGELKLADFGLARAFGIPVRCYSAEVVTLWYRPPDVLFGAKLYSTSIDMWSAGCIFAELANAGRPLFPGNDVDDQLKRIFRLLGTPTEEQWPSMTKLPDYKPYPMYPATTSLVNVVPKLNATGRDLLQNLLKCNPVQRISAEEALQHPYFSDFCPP
# T1 sequence (Q15078 whole entry, further chain): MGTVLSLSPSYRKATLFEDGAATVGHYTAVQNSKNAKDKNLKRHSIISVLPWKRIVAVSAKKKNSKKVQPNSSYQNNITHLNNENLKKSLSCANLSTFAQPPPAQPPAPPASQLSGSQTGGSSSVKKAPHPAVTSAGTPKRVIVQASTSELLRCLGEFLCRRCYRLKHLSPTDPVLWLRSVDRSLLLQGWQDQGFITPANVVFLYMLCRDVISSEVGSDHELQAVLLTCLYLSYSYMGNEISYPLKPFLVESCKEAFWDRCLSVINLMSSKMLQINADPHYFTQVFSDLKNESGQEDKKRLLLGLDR
Compound,IC50 [1],Ratio IC50 [2],other results
COc1ccc(CC(=O)Nc2cn([C@H]3C[C@@H](C(=O)OC)C3)cn2)cc1,145 nM,0.7,–
Cc1cccc(C(=O)N[C@H]2C[C@@H](n3cnc(NC(=O)Cc4cccc5ccccc45)c3)C2)n1,6 nM,–,IC50 [3]: 230 nM; concentration at 1 h [6]: 280 ng/mL; concentration at 1 h [7]: 336 ng/mL; concentration at 1 h [8]: 34 ng/g; concentration at 1 h [9]: 383 ng/g; Kp at 1 h [10]: 0.12; Kp at 1 h [11]: 1.1
COc1ccc(CC(=O)Nc2cn([C@H]3C[C@@H](O)C3)cn2)cc1,95 nM,0.7,–
O=C(Cc1ccccc1)Nc1cn(C2CCC2)cn1,500 nM,–,–
O=C(Cc1cccc2ccccc12)Nc1cn([C@H]2C[C@@H](NC(=O)c3cccnc3)C2)cn1,46 nM,15,IC50 [3]: > 30000 nM
O=C(Cc1cccc2ccccc12)Nc1cn(C2CCC2)cn1,46 nM,–,–
NC(=O)[C@H]1C[C@@H](n2cnc(NC(=O)Cc3cccc4ccccc34)c2)C1,391 nM,2,–
COc1ccc(CC(=O)Nc2cn(Cc3ccccc3)cn2)cc1,8640 nM,–,–
COc1ccc(CC(=O)Nc2cn([C@H]3C[C@H](C(=O)OC)C3)cn2)cc1,4380 nM,0.2,–
CC(=O)N[C@H]1C[C@@H](n2cnc(NC(=O)Cc3cccc4ccccc34)c2)C1,8 nM,17,IC50 [3]: > 30000 nM; Papp B→A [4]: 17.5 ×10⁻⁶ cm/s; Papp A→B [5]: 1.5 ×10⁻⁶ cm/s
COc1ccc(CC(=O)Nc2cn(C3CCCCC3)cn2)cc1,748 nM,–,–
COc1ccc(CC(=O)Nc2cn([C@H]3C[C@H](O)C3)cn2)cc1,1090 nM,0.7,–
COc1ccc(CC(=O)Nc2cn(C(C)C)cn2)cc1,425 nM,–,–

# Now from value to molecule, other results behind:
IC50 [1],Ratio IC50 [2],Compound,other results
64 nM,1.5,O=C(Cc1ccccc1)Nc1ncc(C2CCC2)s1,–
14 nM,20,O=C(Cc1cccc2ccccc12)Nc1cn([C@H]2C[C@@H](NC(=O)c3ccccn3)C2)cn1,IC50 [3]: 1300 nM; Papp B→A [4]: 21 ×10⁻⁶ cm/s; Papp A→B [5]: 26 ×10⁻⁶ cm/s
107 nM,15,CC(=O)N(C)[C@H]1C[C@@H](n2cnc(NC(=O)Cc3cccc4ccccc34)c2)C1,–
> 10000 nM,–,COc1ccc(CC(=O)Nc2cn(C)cn2)cc1,–
28 nM,11,O=C(Cc1cccc2ccccc12)Nc1cn([C@H]2C[C@@H](NC(=O)c3ccncc3)C2)cn1,–
145 nM,–,COc1ccc(CC(=O)Nc2cn(C3CCC3)cn2)cc1,inhibition [12]: 34%; inhibition [13]: 48%; inhibition [14]: 32%
178 nM,6,COc1ccc(CC(=O)Nc2cn([C@H]3C[C@@H](NS(C)(=O)=O)C3)cn2)cc1,–
6 nM,34,O=C(Cc1cccc2ccccc12)Nc1cn([C@H]2C[C@@H](NC(=O)c3cccc(Cl)n3)C2)cn1,IC50 [3]: 673 nM; Ratio IC50 [15]: 100
9 nM,7,COc1ccc(CC(=O)Nc2cn([C@H]3C[C@@H](NC(C)=O)C3)cn2)cc1,inhibition [12]: 100%; inhibition [16]: 92%; inhibition [17]: 55%; inhibition [18]: 94%; inhibition [19]: 89%; inhibition [20]: 47%; inhibition [21]: 39%; inhibition [22]: 7%; inhibition [23]: 101%; inhibition [24]: 94%
154 nM,–,COc1ccc(CC(=O)Nc2cn(C3CCCC3)cn2)cc1,–
814 nM,–,COc1ccc(CC(=O)Nc2cn(C3CC3)cn2)cc1,–
